Shown are actives, neighbours in structure and some others; about 2.6% of the full set was active somewhere.
PRMT1 FP inh: inhibitors of human PRMT1; inhibition, % at 2.79 µM; recombinant PRMT1, activity-based probe fluorescence polarization; AID 652257; hit rate 1.3% among 370,000; Q99873;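 active = inhibition above about 21% made by adding two undisclosed values, limit read from the data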
ABHD4 inh: inhibitors of mouse ABHD4 | purified mABHD4, FP-Rh probe fluorescence polarization | inhibition, % at 8.92 µM | hit rate 0.54% among 370,000;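 active = inhibition exceeding the mean over every tested compound plus 3 SD, cut at about 30% in these data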;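 note: 0% = plate median of compound wells and 100% = S159A mutant with DMSO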
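Doses – 8.92 µM, single dose · Material – wild-type mouse ABHD4 protein · Replication – single well per compound (singlicate) · Measure – percent inhibition of probe binding, normalized to plate controls · Schedule – 45 min compound pre-incubation plus 60 min probe step, 25 °C · Detection – fluorescence polarization with parallel and perpendicular emission, 525/598 nm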
TCR-CD3 inh: human TCR-CD3 binding inhibition; inhibition, % at 9.4 µM; AID 651800; TAMRA-labeled TCR probe fluorescence, biochemical; hit rate 0.37% among 360,000; in the data active = inhibition above about 19%;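 note: recombinant mutant TCR 2C K166C tagged with TAMRA read by polarization; 0% = receptor in buffer alone and 100% = receptor with positive control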
HTRA1 inhibitor: blocks human HTRA1 serine peptidase. AID 504803. recombinant HTRA1, FP-rhodamine activity-based probe, fluorescence polarization. hit rate 0.5% among 340,000. inhibition, % at 5.96 µM. Q92743; in the data active = inhibition above about 36%;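 note: 0% = enzyme with DMSO and 100% = wells lacking enzyme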
SIAE primary: human SIAE inhibition, primary screen; Q9HAT2; inhibition, % at 9.66 µM; hit rate 0.69% among 370,000; SIAE FP-Rh probe binding, fluorescence polarization;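 active = inhibition above a cutoff: mean of compounds within the control limits plus 3 SD of those, cut at about 17% in these data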;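 note: 0% = plate median of compound wells and 100% = probe without SIAE protein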
Target sequence (Q9HAT2 whole entry, looked up): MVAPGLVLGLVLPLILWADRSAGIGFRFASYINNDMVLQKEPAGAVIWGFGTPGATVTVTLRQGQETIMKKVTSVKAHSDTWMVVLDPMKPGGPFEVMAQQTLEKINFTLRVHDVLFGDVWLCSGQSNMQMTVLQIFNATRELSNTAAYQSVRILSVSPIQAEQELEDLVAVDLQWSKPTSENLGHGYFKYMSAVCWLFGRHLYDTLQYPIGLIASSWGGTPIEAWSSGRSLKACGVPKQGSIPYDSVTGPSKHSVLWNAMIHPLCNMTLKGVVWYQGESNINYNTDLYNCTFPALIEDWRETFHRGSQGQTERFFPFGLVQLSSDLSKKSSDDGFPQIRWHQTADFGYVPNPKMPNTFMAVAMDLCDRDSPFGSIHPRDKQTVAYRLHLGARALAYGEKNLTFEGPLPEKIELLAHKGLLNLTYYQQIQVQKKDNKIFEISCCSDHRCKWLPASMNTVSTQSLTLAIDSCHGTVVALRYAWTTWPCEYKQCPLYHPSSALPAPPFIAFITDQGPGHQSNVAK
The depositor's hits bear a star; nt = not tested or not shown; + = active, no number.

SMILES	PRMT1 FP inh	ABHD4 inh	TCR-CD3 inh	HTRA1 inhibitor	SIAE primary
CCC(=O)NC(=S)NNC(=O)c1ccc([N+](=O)[O-])cc1	7	-1	13	1	2
Cc1ccc(NC(=O)CSc2nnc3n2CCCCC3)cc1S(=O)(=O)N1CCOCC1	-2	-4	3	2	-1
Cc1ccc(Cc2c(-c3ccco3)nc3ccc(C)cn23)cc1	21*	4	0	nt	3
Cn1cc([N+](=O)[O-])c(C(=O)N/N=C/c2ccc([N+](=O)[O-])cc2)n1	-3	4	6	2	-3
Cc1sc2nc(CSCC(=O)N(CCC#N)c3ccccc3)[nH]c(=O)c2c1C	1	6	20*	-4	-2
Cc1ccc(NC(=O)C2CCCN2C(=O)c2cccs2)cc1C (stereo unspecified)	-4	-1	6	1	0
CC(C)(C)c1ccc(-c2nnc(SCC(=O)Nc3ccc(S(=O)(=O)Nc4nccs4)cc3)n2Cc2ccco2)cc1	22*	-52	nt	nt	-29
CC(C)c1ccc(N2C(=O)CC(Sc3nc4ccccc4o3)C2=O)cc1 (stereo unspecified)	23*	-2	2	-22	0
COc1ccc(NCc2nnc(SCC(=O)Nc3cc(C)cc(C)c3)o2)cc1	24*	4	-1	-4	8
Cc1cc(O)cc(=O)n1-c1cc(F)c(F)c(F)c1	3	5	-4	nt	-1
N#Cc1ccsc1NC(=O)c1ccc2ncsc2c1	22*	-3	-13	-10	-12
O=C(NCc1ccccc1)c1onc(CS(=O)(=O)c2ccccn2)c1C(=O)NCc1ccccc1	2	-1	-7	-15	2
Nc1nc(N)c2cc(Sc3ccc4ccccc4c3)ccc2n1	1	20	-7	nt	29*
Oc1c(C=NCc2ccncc2)sc2ccccc12	63*	-5	-4	nt	-17
CCC(Sc1nc(C)cc(C)n1)C(=O)NC1=NN=C(c2ccc(C)cc2)CS1 (stereo unspecified)	49*	0	1	-3	-21
COc1ccc(-c2c3c([nH]c(=S)c2C#N)CCC3)cc1	23*	-2	-1	-7	-8
Cc1nc(N)sc1-c1csc(Nc2ccccn2)n1	23*	20	-4	24	2
CCN1C(=O)c2cccc3c(Cl)ccc(c23)C1=O	-5	-8	4	3	-11
O=C(Nc1ccc(N2CCOCC2)cc1)c1ccc2ncsc2c1	22*	-3	-1	3	2
O=c1ccc(S(=O)(=O)N2CCCC2)cn1Cc1ccc(Cl)cc1Cl	-4	-7	0	-7	-9
CN=c1scc(C)n1/N=C/c1cc(Br)c(O)c(OC)c1	1	14	5	5	7
O=S(=O)(Nc1ccc(Br)cc1)c1cccc(NS(=O)(=O)c2cccs2)c1	0	-17	-1	-6	-4
Nc1nonc1N/N=C\c1ccccc1	2	6	-8	-1	-3
C/C(=N\NC(=O)c1cccc(N/N=C(\C)c2cc(O)ccc2O)c1)c1cc(O)ccc1O	6	24	30*	28	11
COc1cccc(N2CCN(C(C)C(=O)NC34CC5CC(CC(C5)C3)C4)CC2)c1 (stereo unspecified)	2	0	-11	1	8
SMILES	PRMT1 FP inh	ABHD4 inh	TCR-CD3 inh	HTRA1 inhibitor	SIAE primary
COc1cccc(C(=O)NN2C(=O)C3C4C=CC(O4)C3C2=O)c1 (stereo unspecified)	23*	4	10	0	15
CC(=O)Nc1ccc(SC[C@H](C)CN2CC[C@H](C(C)(C)C)CCC2=O)cc1	24*	-5	7	-10	4
O=C1/C(=C\c2ccco2)SC(=S)N1c1ccc(O)cc1	14	13	-5	-1	8
O=C(Cn1c(=O)[nH]c2ccccc2c1=O)Nc1ccc2c(c1)OCO2	-3	12	8	9	11
COc1ccc(C(=O)Oc2cc(N)n(S(=O)(=O)c3ccc(C)cc3)n2)cc1	0	-4	5	17	0
COc1ccccc1CC(=O)OC(C)C(=O)Nc1ccc(S(=O)(=O)N2CCCCC2)cc1 (stereo unspecified)	2	-8	-7	4	-4
COc1ccc(CCN2C(=O)CN(Cc3ccccc3)CC2=O)cc1OC	1	-2	3	3	6
CC1CCCCC1NC(=O)CCS(=O)(=O)c1ccc(Cl)cc1 (stereo unspecified)	-1	1	7	8	-4
O=C1c2cccc3cccc(c23)C(=O)C1(O)O	54*	23	-4	32	9
CCn1ncc(NC(=S)Nc2ccc(OC)c(OC)c2)c1C(N)=O	22*	18	5	4	9
Cc1ccc(N=Cc2ccc(N(C)C)cc2)cc1	-3	-7	-7	-2	4
COC(=O)[C@]12C[C@H](CC(=O)N3CCSCC3)C(=O)N(Cc3ccccc3)C1=C[C@H](C1CCCC1)O[C@@H]2C	0	-6	0	nt	-2
COC(=O)C1=C(C)N(Cc2ccccc2C(F)(F)F)C(=NCc2ccc3c(c2)OCO3)NC1c1cccc(Cl)c1 (stereo unspecified)	4	1	-2	nt	-6
CCOc1ccc(N=Cc2ccc([N+](=O)[O-])cc2)c(O)c1	22*	35*	7	31	3
O=C(c1cccs1)N1C[C@@H](n2cc(C3CC3)nn2)[C@H](O)C[C@@H]1c1ccccc1	-4	-1	3	1	-4
Cc1c(C(=O)N2CCN(S(=O)(=O)c3ccc(F)cc3)CC2)oc2ccccc12	1	0	4	1	0
CCCCCCCCN1C(=O)[C@H](CC(=O)N2CCSCC2)C[C@@]2(C(=O)OC)CC(C)(C)CC=C12	-1	-6	4	nt	-2
COc1ccc(-c2cc(C(=O)N/N=C/c3cccnc3)c3cc(C)cc(C)c3n2)cc1	-3	-27	-3	-37	-35
CC(C)C(C)(C#N)NC(=O)CSc1nc2scc(-c3ccco3)c2c(=O)n1-c1ccccc1 (stereo unspecified)	22*	-19	13	23	-7
Cc1ccc(SC2=C(C(=O)O)CCCC2)cc1	1	3	6	2	6
Cc1csc(NC(=O)COc2ccc3c(c2)CCC3)n1	-5	4	5	-7	-1
C=CCCC1CN(Cc2ccc(OC)cc2)S(=O)(=O)c2c(Oc3cc(C)c(C)c(C)c3)cccc2O1 (stereo unspecified)	-1	-2	5	nt	-3
COc1ccc(NC2c3ncccc3C(=O)N2Cc2ccccc2)c(OC)c1 (stereo unspecified)	1	7	-4	2	+
O=C1NC(=O)N2CCSC2(Cc2ccccc2)N1 (stereo unspecified)	21*	3	-1	2	6

High-throughput results: PubChem, The Scripps Research Institute Molecular Screening Center
